The source made the active and inactive calls.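 The calls were made as follows, unless noted: active = NADPH fluorescence slope more negative than the mean of all samples by about 3 SD, 99.7% confidence; inactive = the rest.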
Target: Voltage-gated potassium channel subunit beta-2 (Rattus norvegicus) (UniProt P62483)
Assay: enhancers of rat Kvbeta2 NADPH turnover – biochemical, NADPH fluorescence, primary screen (AID 623);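 also: fluorescence intensity change per second fitted from 20 to 320 s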
Details: Recombinant KvBeta, NADPH fluorescence decrease slope, 10 min; at 10 µM; active compounds read low

Chain of Voltage-gated potassium channel subunit beta-2 (Rattus norvegicus) (P62483 whole entry, looked up): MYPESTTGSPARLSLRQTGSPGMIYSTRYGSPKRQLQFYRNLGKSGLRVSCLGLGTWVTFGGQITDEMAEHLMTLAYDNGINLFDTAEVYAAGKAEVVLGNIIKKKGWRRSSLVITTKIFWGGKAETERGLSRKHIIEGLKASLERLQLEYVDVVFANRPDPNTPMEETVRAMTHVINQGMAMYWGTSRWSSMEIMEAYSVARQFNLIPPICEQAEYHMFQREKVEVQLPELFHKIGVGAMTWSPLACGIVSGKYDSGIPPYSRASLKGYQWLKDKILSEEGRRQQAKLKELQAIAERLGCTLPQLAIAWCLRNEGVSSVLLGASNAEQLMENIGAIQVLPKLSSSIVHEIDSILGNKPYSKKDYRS

NADPH fluorescence slope, inactive:
Cc1ccc(S(=O)(=O)c2nc(-c3ccco3)oc2SCC(=O)NCC2CCCO2)cc1 (stereo not given) -4.2e-05
CC(=O)NCC(=O)OC(C)C(=O)Nc1ccc(C(C)=O)cc1 (stereo not given) -4.9e-05
CCSc1nc2c(c(=O)n1CC)SC(C)C2 (stereo not given) -0.000126
Cn1cnnc1SCC(=O)Nc1sc2c(c1C#N)CCCCC2 0.000104
Cc1nc2ccccc2c(=O)n1NC(=O)c1c(O)c2c(n(CC(C)C)c1=O)CCCC2 -5e-05
Cc1ccc(S(=O)(=O)N(C)c2ccc(OCC(=O)OCc3c(C)noc3C)cc2)cc1 -3.3e-05
Cn1cccc1C(=O)NC(=O)CSc1nnc(C2CC2)n1-c1ccccc1 4.6e-06
CC(=O)Nc1nc(C)c(-c2csc(Nc3ccc(O)cc3)n2)s1 -2.7e-05
COc1ccc(-c2cnc(SCC(=O)Nc3ccc4c(c3)OCO4)n2Cc2ccco2)cc1 -2.5e-05
CCOc1cc(C2C(C(=O)c3ccccc3)=C(C(=O)OC)Nc3nnnn32)ccc1O (stereo not given) -3.5e-05
CCCCC(CC)C(=O)Nc1ccc(Cl)cn1 (stereo not given) -7.8e-05
O=C(COn1nnc2ccc(C(F)(F)F)cc21)Nc1nnc(-c2ccccc2)o1 -0.000163
CCCCC(=O)Nc1nn(CCC)c2nc3ccccc3cc12 -3.3e-05
COc1ccccc1C(=O)n1nc(-c2ccccc2)nc1N -2.9e-05
O=C(OCc1cccs1)c1ccccc1NS(=O)(=O)c1ccc2c(c1)OCCO2 -2.4e-05
COC(=O)c1oc2ccc(Br)cc2c1NC(=O)CN1CCN(C)CC1 1.6e-05
O=C(OCc1nnc(-c2ccccc2)o1)c1ccc(S(=O)(=O)NCc2ccco2)cc1 -0.000324
CCOC(=O)CSc1nnc(CNC(=O)c2cccs2)n1-c1cc(OC)ccc1OC -2.7e-05
CCn1c2ccccc2c2cc(NC(=O)Cc3ccc(S(=O)(=O)N4CCOCC4)s3)ccc21 1e-05
Cn1c2c(c(=O)[nH]c1=O)C(NC(=O)c1ccco1)(C(F)(F)F)C(=O)N2 (stereo not given) -6.4e-05
Cn1c(CCCNC(=O)c2ccccc2)nc2ccccc21 -5.3e-05
Cc1ccccc1N(CC(=O)NCC1CCCO1)C(=O)C1(C)CC(=O)N=C2C=CC=CN21 (stereo not given) -9.2e-06
O=C(CSc1nnnn1-c1ccccc1)Nc1nsc(-c2ccc(Cl)cc2)n1 -3.3e-05
COc1ccccc1N1CCN(CCCNC(=O)Nc2ccccc2)CC1 1.8e-05
CS(=O)(=O)N1CCN(CC2CC3C=CC2C3)CC1 (stereo not given) -2e-05
COc1ccc(-n2ncc3c(NCc4ccc5c(c4)OCO5)ncnc32)cc1 -4.4e-05
O=S(=O)(NCCc1csc(-c2ccccc2)n1)c1ccc2c(c1)OCCO2 1e-06
c1ccc(CC2CCN(Cc3nc(-c4ccccc4)no3)CC2)cc1 -1.9e-05
CCC(NS(=O)(=O)c1ccc(C)cc1)C(=O)N1CCC2(O)CCCCC2C1 (stereo not given) 0.000113
O=C(CSc1nnnn1Cc1ccccc1)Nc1ccc2c(c1)OCO2 -9.5e-06
COc1cccc(-n2c(C)nc3c(cnn3-c3ccc(Cl)cc3)c2=O)c1 7.6e-06
Cc1cccc(-n2nnc(C(=O)NCc3ccccc3)c2N)c1 -0.000212
N#Cc1c(NC(=O)CSc2nc(N)cc(=O)[nH]2)sc2c1CCCCCC2 -3.4e-05
COc1ccccc1NC(=O)C1=C(C)Nc2ncnn2C1c1ccc(C)o1 (stereo not given) -0.000118
CCN(C(=O)CN1CCN(c2ccccc2OC)CC1)c1c(N)n(Cc2ccccc2)c(=O)[nH]c1=O -0.000102
COCCn1c(SCC(=O)Nc2nnc(C)s2)nnc1-c1ccncc1 -1.8e-05
CCn1c(CC(=O)Nc2cccc(OC)c2)nnc1SCC(=O)Nc1nccs1 -3.8e-05
O=C(NC1CCCc2ccccc21)C1CCN(S(=O)(=O)c2cnc[nH]2)CC1 (stereo not given) -2.6e-05
O=C(NC1(C(F)(F)F)NC(=O)N(Cc2ccco2)C1=O)c1cccnc1 (stereo not given) -8.5e-05
CCn1ncc(C2=NOC(C(=O)NCc3ccc(Cl)cc3)C2)c1C (stereo not given) 2.6e-05

Target: Muscarinic acetylcholine receptor M4 (Homo sapiens) (UniProt P08173)
Assay: M4-linked GIRK flux change, two-sided – cell-based, HEK293 M4/GIRK, thallium flux, BTC-AM, M4 allosteric agonist project, primary screen (AID 625;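 active = fluorescence slope after compound addition differing from the mean of all tested samples at 99.7% confidence, mostly higher but some lower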;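 also: thallium influx through GIRK channels coupled to M4 in HEK293 cells with BTC-AM dye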)
Details: at 10 µM, actives lie on both sides
Outline: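 Material – HEK293 cells with M4 receptor and GIRK channels · Buffer or medium – pH 7.3 thallium assay buffer · Doses – one dose, 10 µM final · Timing – cells overnight at 37 °C, BTC-AM loading 1 h, reads 2 min total · Measured by – kinetic fluorescence with BTC-AM dye · Controls – carbachol and DMSO controls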

Chain of Muscarinic acetylcholine receptor M4 (Homo sapiens) (P08173 whole entry, looked up): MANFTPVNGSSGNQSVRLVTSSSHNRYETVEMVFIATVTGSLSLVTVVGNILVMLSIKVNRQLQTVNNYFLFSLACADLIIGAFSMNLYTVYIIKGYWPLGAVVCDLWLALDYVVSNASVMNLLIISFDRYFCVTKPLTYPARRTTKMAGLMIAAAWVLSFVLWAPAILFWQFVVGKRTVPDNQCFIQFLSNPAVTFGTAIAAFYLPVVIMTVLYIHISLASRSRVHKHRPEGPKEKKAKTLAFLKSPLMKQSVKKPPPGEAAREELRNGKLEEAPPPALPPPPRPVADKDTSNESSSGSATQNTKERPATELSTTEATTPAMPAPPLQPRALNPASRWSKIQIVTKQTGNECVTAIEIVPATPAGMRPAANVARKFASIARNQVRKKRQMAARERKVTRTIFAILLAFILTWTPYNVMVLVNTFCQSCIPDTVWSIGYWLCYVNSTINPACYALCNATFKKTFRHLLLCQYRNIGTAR

Fluorescence slope, inactive:
Cc1ccc(S(=O)(=O)c2nc(-c3ccco3)oc2SCC(=O)NCC2CCCO2)cc1 (stereo not given) 0.00374
CC(=O)NCC(=O)OC(C)C(=O)Nc1ccc(C(C)=O)cc1 (stereo not given) 0.0073
CCSc1nc2c(c(=O)n1CC)SC(C)C2 (stereo not given) 0.00651
Cn1cnnc1SCC(=O)Nc1sc2c(c1C#N)CCCCC2 0.00534
Cc1nc2ccccc2c(=O)n1NC(=O)c1c(O)c2c(n(CC(C)C)c1=O)CCCC2 0.00523
Cc1ccc(S(=O)(=O)N(C)c2ccc(OCC(=O)OCc3c(C)noc3C)cc2)cc1 0.00507
Cn1cccc1C(=O)NC(=O)CSc1nnc(C2CC2)n1-c1ccccc1 0.00691
CC(=O)Nc1nc(C)c(-c2csc(Nc3ccc(O)cc3)n2)s1 0.00314
COc1ccc(-c2cnc(SCC(=O)Nc3ccc4c(c3)OCO4)n2Cc2ccco2)cc1 0.00501
CCOc1cc(C2C(C(=O)c3ccccc3)=C(C(=O)OC)Nc3nnnn32)ccc1O (stereo not given) 0.00584
CCCCC(CC)C(=O)Nc1ccc(Cl)cn1 (stereo not given) 0.00769
O=C(COn1nnc2ccc(C(F)(F)F)cc21)Nc1nnc(-c2ccccc2)o1 0.005
CCCCC(=O)Nc1nn(CCC)c2nc3ccccc3cc12 0.00381
COc1ccccc1C(=O)n1nc(-c2ccccc2)nc1N 0.00374
O=C(OCc1cccs1)c1ccccc1NS(=O)(=O)c1ccc2c(c1)OCCO2 0.00639
COC(=O)c1oc2ccc(Br)cc2c1NC(=O)CN1CCN(C)CC1 0.00465
O=C(OCc1nnc(-c2ccccc2)o1)c1ccc(S(=O)(=O)NCc2ccco2)cc1 0.00635
CCOC(=O)CSc1nnc(CNC(=O)c2cccs2)n1-c1cc(OC)ccc1OC 0.00509
CCn1c2ccccc2c2cc(NC(=O)Cc3ccc(S(=O)(=O)N4CCOCC4)s3)ccc21 0.00333
Cn1c2c(c(=O)[nH]c1=O)C(NC(=O)c1ccco1)(C(F)(F)F)C(=O)N2 (stereo not given) 0.00391
Cn1c(CCCNC(=O)c2ccccc2)nc2ccccc21 0.00743
Cc1ccccc1N(CC(=O)NCC1CCCO1)C(=O)C1(C)CC(=O)N=C2C=CC=CN21 (stereo not given) 0.00558
O=C(CSc1nnnn1-c1ccccc1)Nc1nsc(-c2ccc(Cl)cc2)n1 0.00729
COc1ccccc1N1CCN(CCCNC(=O)Nc2ccccc2)CC1 0.00541
CS(=O)(=O)N1CCN(CC2CC3C=CC2C3)CC1 (stereo not given) 0.00684
COc1ccc(-n2ncc3c(NCc4ccc5c(c4)OCO5)ncnc32)cc1 0.00526
O=S(=O)(NCCc1csc(-c2ccccc2)n1)c1ccc2c(c1)OCCO2 0.00312
c1ccc(CC2CCN(Cc3nc(-c4ccccc4)no3)CC2)cc1 0.00542
CCC(NS(=O)(=O)c1ccc(C)cc1)C(=O)N1CCC2(O)CCCCC2C1 (stereo not given) 0.00572
O=C(CSc1nnnn1Cc1ccccc1)Nc1ccc2c(c1)OCO2 0.00493
COc1cccc(-n2c(C)nc3c(cnn3-c3ccc(Cl)cc3)c2=O)c1 0.00702
Cc1cccc(-n2nnc(C(=O)NCc3ccccc3)c2N)c1 0.0054
N#Cc1c(NC(=O)CSc2nc(N)cc(=O)[nH]2)sc2c1CCCCCC2 0.00398
COc1ccccc1NC(=O)C1=C(C)Nc2ncnn2C1c1ccc(C)o1 (stereo not given) 0.00338
CCN(C(=O)CN1CCN(c2ccccc2OC)CC1)c1c(N)n(Cc2ccccc2)c(=O)[nH]c1=O 0.00639
COCCn1c(SCC(=O)Nc2nnc(C)s2)nnc1-c1ccncc1 0.00934
CCn1c(CC(=O)Nc2cccc(OC)c2)nnc1SCC(=O)Nc1nccs1 0.00415
O=C(NC1CCCc2ccccc21)C1CCN(S(=O)(=O)c2cnc[nH]2)CC1 (stereo not given) 0.00517
O=C(NC1(C(F)(F)F)NC(=O)N(Cc2ccco2)C1=O)c1cccnc1 (stereo not given) 0.00405
CCn1ncc(C2=NOC(C(=O)NCc3ccc(Cl)cc3)C2)c1C (stereo not given) 0.0055
